Assay outcomes (PubChem)
This is a sample that favours compounds with a hit; in the whole collection about 3.4% have one here.
Runt-SMMHC FRET: blocks binding of human RUNX1 Runt domain to CBFb-SMMHC. Q01196+Q13951. Cerulean-Runt/Venus-CBFb-SMMHC FRET ratio 530/480, 1 h. inhibition, % at 20 µM. hit rate 0.74% among 220,000. AID 1434;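 active means mean inhibition across duplicate retests at 20 µM reaching about 50%, limit read from the data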;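 further: 0% = DMSO wells and 100% = wells with excess untagged CBFb-SMMHC; inhibitors lower the FRET ratio by blocking Runt binding to CBFb-SMMHC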
Runt-CBFb FRET: blocks binding of human RUNX1 Runt domain to CBFb; Q01196+Q13951; Cerulean-Runt/Venus-CBFb FRET ratio 530/480, 1 h; inhibition, % at 20 µM; hit rate 0.46% among 220,000; AID 1496;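 active means inhibition over about 50% at 20 µM in the single-dose screen, limit read from the data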;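 further: 0% = DMSO wells and 100% = excess unlabeled CBFb competitor control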
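Doses: 20 µM compound in 1% DMSO | Material: Cerulean-labeled Runt domain protein | Amount: Each fluorescent fusion protein 100 nM | Schedule: Two 1 h room-temperature incubations shielded from light | Measured by: FRET fluorescence | Evaluation: Loss of energy transfer signal | Controls: Unlabeled CBFb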
RanGTP-Imp inh: inhibitors of RanGTP-importin-beta interaction, primary screen, biochemical, FRET, CFP-Ran, YFP-importin-beta, homogeneous | cell-free CFP-Ran/YFP-importin-beta FRET ratio | inhibition, % (concentration not given with the values) | hit rate 1.1% among 300,000 | AID 2216;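 active means more than half of the replicate wells show a fall in the fluorescence ratio signal beyond about 16%, limit read from the data, passing the limit was not always enough; inconclusive means exactly half of the replicate wells pass the set limit; inactive means fewer than half of replicates pass the limit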;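 further: 0% = DMSO wells and 100% = Ran loaded with GDP instead of GTP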
Wee1 stabilizer: inhibitors of human Wee1 degradation; hit rate 1.2% among 220,000; P30291; HeLa Luc-Wee1K328M stability, luciferase luminescence; 100% = proteasome inhibitor MG132 effect; AID 1321; reporter increase, % at 5 µM;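 active means activation above the mean of all tested compounds plus 3 SD, set per screening run, cut at about 8.8% in these data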;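 further: cells exposed to compound for 20 h before luminescence read; 0% = DMSO alone and 100% = MG132 at 30 µM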
Target sequence (P30291 whole entry K328M): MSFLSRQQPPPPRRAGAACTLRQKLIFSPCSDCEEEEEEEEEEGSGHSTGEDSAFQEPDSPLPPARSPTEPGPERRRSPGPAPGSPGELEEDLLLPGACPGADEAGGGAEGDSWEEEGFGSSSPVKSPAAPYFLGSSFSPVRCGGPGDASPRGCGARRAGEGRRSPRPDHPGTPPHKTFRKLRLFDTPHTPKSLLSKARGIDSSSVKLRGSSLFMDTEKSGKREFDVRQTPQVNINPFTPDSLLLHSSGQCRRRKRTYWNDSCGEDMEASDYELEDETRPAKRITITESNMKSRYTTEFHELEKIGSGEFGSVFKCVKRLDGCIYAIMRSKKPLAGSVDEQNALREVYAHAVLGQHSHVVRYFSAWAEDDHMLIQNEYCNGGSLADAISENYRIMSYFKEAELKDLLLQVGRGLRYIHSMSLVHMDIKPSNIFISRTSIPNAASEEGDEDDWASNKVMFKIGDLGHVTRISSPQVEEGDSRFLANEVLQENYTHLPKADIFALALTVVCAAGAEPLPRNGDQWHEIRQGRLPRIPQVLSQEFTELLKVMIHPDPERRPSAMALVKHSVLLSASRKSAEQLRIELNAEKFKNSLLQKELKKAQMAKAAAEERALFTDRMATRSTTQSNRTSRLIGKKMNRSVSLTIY
Efa HMGR inh: blocks class II HMG-CoA reductase of Enterococcus faecalis | purified E. faecalis HMGR, NADPH absorbance 340 nm kinetic | inhibition, % at 10 µM | hit rate 0.41% among 190,000;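 active means inhibition above a set limit, the median over all tested compounds plus 3 SD, cut at about 9.5% in these data; inconclusive means no clear call, values can overlap the other calls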;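 further: enzyme runs in reverse so mevalonate oxidation gives rising NADPH absorbance; 0% = complete reaction with DMSO and 100% = background rate lacking mevalonate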
PHOSPHO1 block: inhibitors of human PHOSPHO1 phosphatase; hit rate 1.1% among 290,000; recombinant PHOSPHO1, absorbance phosphatase assay; AID 1565; inhibition, % at 13.3 µM; Q8TCT1; in the data active means inhibition above about 60%
YIC counter: counter-screen YIC FRET for RanGTP-importin-beta inhibitors. shares compounds with RanGTP-Imp inh. Purified YIC probe, intramolecular FRET ratio YFP/CFP. IC50, µM. hit rate 40% among 1,000;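 active means fitted half-maximal inhibitory concentration no more than tenfold above the top dose tested; inconclusive means flat fit with 30 to 70% activity, or poor fit; inactive means half-maximal concentration beyond tenfold above the top dose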
Active calls of the source: *; ? = inconclusive; / = no result given.

SMILES | Runt-SMMHC FRET | Runt-CBFb FRET | RanGTP-Imp inh | Wee1 stabilizer | Efa HMGR inh | PHOSPHO1 block | YIC counter
Cc1cccc(C(=O)NNc2ncnc3c2cnn3C)c1 | 2.3 | -1.9 | -1.6 | -2.1 | -0.8 | -2.0 | /
CCOC(=O)C1CCN(c2cc(=O)n(C3CCCCC3)c(=O)[nH]2)CC1 | 3.1 | -1.5 | 51.1* | -0.7 | -1.2 | 6.2 | >50
CCOC(=O)c1ccccc1NC(=O)COC(=O)C(CCSC)NC(=O)COc1ccccc1 (centres undefined) | / | / | 24.3* | / | / | / | >50
COc1cc2cc(C(N)=O)c(N)nc2cc1OC | 79.2* | 101.4* | 49.2* | 3.0 | -2.1 | 23.6 | 10.1*
CCn1c(C(=O)Nc2ccsc2C(=O)OC)cc2sc(Cl)cc21 | 8.0 | -2.8 | 20.4* | 1.4 | -0.7 | 6.4 | 46.9*
O=C(Nc1ccc(N2CCOCC2)cc1)c1cccc(S(=O)(=O)N2CCC(Cc3ccccc3)CC2)c1 | -2.6 | -2.4 | 4.3 | -1.2 | 4.2 | -5.3 | /
CC(=O)c1sc2nc(C)c3c(c2c1N)CCCC3 | 89.8* | 43.8 | 31.5* | 0.0 | / | 19.5 | 14.4*
CN(Cc1cnc2nc(N)nc(N)c2n1)c1ccc(C(=O)N[C@@H](CCC(=O)O)C(=O)O)cc1 | / | / | 23.3* | / | / | / | >50
CN(C)c1ccc(NC(=O)CSc2nnc(-c3ccco3)c(-c3ccco3)n2)cc1 | / | / | -2.3 | / | / | -28.4 | /
COc1ccc(C(=O)O)cc1S(=O)(=O)N(C)C | -1.2 | 0.3 | 26.2* | -0.5 | -3.8 | -0.7 | >50
CCN(CC)S(=O)(=O)c1ccc(/C=C/C(=O)Nc2ccc(F)cc2F)cc1 | 0.5 | 0.0 | 20.8* | -2.7 | -0.5 | 6.0 | >50
COCCOC(=O)C1=C(C)NC(=O)NC1c1cccc2ccccc12 (centres undefined) | / | / | 22.0* | / | / | 39.0 | >50
Cc1sc(NC(=O)c2ccccc2)c(C#N)c1-c1ccccc1 | 2.5 | 1.9 | 39.1* | 7.6 | -6.5 | -22.0 | >50
CC(=O)C(C(C)=O)C(c1ccccc1)c1nc2ccccc2[nH]c1=O (centres undefined) | / | / | -3.9 | / | / | 39.4 | /
COc1cc(OC)cc(C(=O)NCCNc2nc3cc(C)cc(C)c3cc2C#N)c1 | / | / | 17.7* | / | / | 8.5 | 20.8*
CNC(=O)c1c(NC(=O)c2ccc(S(=O)(=O)N3CCCC3)cc2)sc2c1CCN(C(C)C)C2 | / | / | 12.9 | / | / | 38.3 | /
C[C@@H]1CN([C@@H](C)CO)C(=O)c2cc(NS(C)(=O)=O)ccc2O[C@@H](C)CCCCO[C@H]1CN(C)C(=O)Cc1ccccc1 | / | / | / | / | / | / | >50
COc1ccc(NS(=O)(=O)c2cc(NC(=O)c3cccs3)ccc2N2CCOCC2)cc1 | -4.4 | -0.1 | 15.6* | -0.3 | 1.7 | -12.6 | >50
Clc1ccc(/C=C/c2ncc3ccccn23)cc1 | / | / | 23.8* | 1.6 | 3.0 | 8.0 | 2.54*
Cn1c(=O)cc(OCCCC(=O)NCc2ccccn2)c2ccccc21 | 0.1 | -6.1 | 22.5* | 5.1 | -1.9 | 15.9 | >50
Cc1ccccc1-c1nc2ccccc2[nH]1 | 2.2 | -1.3 | -1.2 | -2.3 | -1.2 | -3.5 | /
CC1CCCN(C(=O)C(=O)c2cn(CC(=O)N3CCCCCC3)c3ccccc23)C1 (centres undefined) | / | / | 8.0 | / | / | 0.4 | /
CCOC(=O)Cn1c2ccccc2c2nc3ccccc3nc21 | -28.5 | -0.1 | 1.7 | -0.1 | -1.7 | -25.3 | /
Cn1cnc(S(=O)(=O)N2CCN(c3ccccc3)CC2)c1 | / | / | 0.9 | / | / | 59.8 | /
OCCN1CCN(c2nc(-c3ccccc3)c3cc(Cl)ccc3n2)CC1 | 51.8* | / | 18.4* | 0.0 | 0.0 | 24.4 | 24.4*
COc1ccc(C2C(C#N)=C(N)Oc3cc4c(cc32)OCO4)cc1 (centres undefined) | 9.8 | 12.6 | 25.0* | -1.1 | -5.0 | 0.2 | >50
COc1ccc(CCn2c(=N)c(C(=O)NCC3CCCO3)cc3c(=O)n4ccccc4nc32)cc1OC (centres undefined) | / | / | 5.8 | / | / | 29.0 | /
C=C(C)Cn1c(SCC(=O)O)nnc1-c1ccc(OC)cc1 | 1.0 | -1.0 | 21.7* | -0.8 | -1.7 | 23.3 | >50
Cc1cc(C)c2c(N)c(C(=O)NN3CC(=O)N(c4ccccc4F)CC3=O)sc2n1 | 8.1 | 6.0 | 16.4* | -1.9 | -0.8 | -12.8 | >50
